# Assay outcomes as filed in PubChem.
# Only some compounds are listed: those with a hit (about 2.3% of all), similar ones and a draw of the others.
# Scp-1 inhibitor – Scp-1 (human) phosphatase inhibition; Q9GZU7; Recombinant Scp1, phosphopeptide, malachite green phosphate absorbance; inhibition, % at 20 µM; 0.88% of 340,000 active; AID 493091;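 active = inhibition above about 50% at 20 µM, limit read from the data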;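 also: plate controls were DMSO wells with enzyme for no effect and wells lacking enzyme for full effect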
# Target sequence (Q9GZU7 76-261 limits assumed): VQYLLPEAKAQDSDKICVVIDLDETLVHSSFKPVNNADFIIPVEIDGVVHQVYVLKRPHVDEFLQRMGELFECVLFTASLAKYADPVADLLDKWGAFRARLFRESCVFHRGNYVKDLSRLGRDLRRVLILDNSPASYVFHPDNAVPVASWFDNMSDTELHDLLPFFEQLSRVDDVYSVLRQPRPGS
#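 Test system: SCP-1 phosphatase catalytic domain, residues 76-261; measured by: colorimetric phosphate reagent with accelerator and stabiliser, absorbance at 630 nm; timing: enzyme reaction 45 min at room temperature, colour 5 min, stabilisation 30 min; also added: Phosphorylated 17-residue peptide substrate; compound dosing: one concentration, 20 µM, with 1.0% DMSO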
# Rpn11 block – blocks the human proteasome subunit Rpn11. 0.59% of 360,000 active. human 26S proteasome, Ub4-pepOG fluorescence polarization; 20S core pre-blocked with epoxomicin. inhibition, % at 20 µM. AID 588493. O00487;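 active = inhibition at 20 µM, scaled to each plate's controls, above about 33%, limit read from the data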
# Target sequence (O00487 whole entry, looked up): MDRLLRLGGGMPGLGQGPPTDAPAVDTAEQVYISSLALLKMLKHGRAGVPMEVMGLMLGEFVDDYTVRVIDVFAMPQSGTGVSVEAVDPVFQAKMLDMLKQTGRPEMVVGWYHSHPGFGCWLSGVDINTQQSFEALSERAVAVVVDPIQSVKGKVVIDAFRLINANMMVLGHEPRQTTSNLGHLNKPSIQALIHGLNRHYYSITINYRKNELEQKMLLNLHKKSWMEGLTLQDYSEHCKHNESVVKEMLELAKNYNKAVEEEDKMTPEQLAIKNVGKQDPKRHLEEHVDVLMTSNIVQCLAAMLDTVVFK
# LMPTP inh – LMPTP (human) inhibition. P24666. recombinant LMPTP-A, OMFP fluorogenic substrate, fluorescence intensity. inhibition, % at 20 µM. 0.22% of 360,000 active;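 active = compounds that cut the enzyme signal by at least half of the control window in the single-dose screen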;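 also: plate controls were DMSO wells with enzyme plus substrate for no effect and substrate without enzyme for full effect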
#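 Test system: LMPTP-A, protein tyrosine phosphatase of low molecular weight; Input: 0.625 nM enzyme; Incubation: 50 min dark incubation at room temperature; Signal: endpoint fluorescence intensity from OMFP dephosphorylation; Read-out basis: % inhibition versus control wells.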
# SUMO1-SIM PPI – modulators of human SUMO1-mediated protein-protein interactions; P63165; SUMO1 binding to a labelled peptide, TR-FRET, 1 h; inhibition, % at 20 µM; 0.33% of 360,000 active; in the data active = inhibition above about 37%
# Target sequence (P63165 whole entry, looked up): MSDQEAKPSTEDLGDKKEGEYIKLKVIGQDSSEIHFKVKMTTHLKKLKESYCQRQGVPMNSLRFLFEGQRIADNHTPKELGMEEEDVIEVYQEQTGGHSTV
# DNMT1 inh – blocks human DNA methyltransferase DNMT1. inhibition (reported as % activation of signal), % at 10 µM. DNMT1 molecular beacon, Hinp1I cleavage, fluorescence. 0.83% of 360,000 active. P26358; in the data active = inhibition above about 50%
# STEP inh – STEP (human) phosphatase inhibition | P54829 | recombinant STEP, OMFP fluorogenic substrate, fluorescence | inhibition, % at 20 µM | 0.25% of 360,000 active | AID 588621;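 active = inhibition at 20 µM, scaled per plate between control wells, above about 37%, limit read from the data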;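 also: 0% = DMSO with enzyme and substrate and 100% = substrate only without enzyme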
#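 System: STEP phosphatase, cell-free reaction; Buffer or medium: Bis-Tris pH 6.0 buffer with DTT, detergent; Incubation: 20 min at room temperature, dark; Measured by: fluorescence, 480/540 nm.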
# Beacon interf DR – counter-screen for DNMT1 inhibitors: spectral interference, dose response | shares compounds with DNMT1 inh | molecular beacon fluorescence | IC50, µM | 200 tested, under 10 active | AID 602382; call rule not given here
# DNMT1 confirm – confirmation of human DNMT1 inhibitors; AID 602385; DNMT1 molecular beacon HinP1I cleavage, fluorescence; inhibition, % at 10 µM; 8% of 2,300 active; shares compounds with DNMT1 inh;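 active = average inhibition of at least 30% in the single-concentration confirmation test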
# Beacon interf – beacon fluorescence artifact counter-screen. 1% of 2,300 active. activation (fluorescence interference), % at 10 µM. shares compounds with DNMT1 inh. DNMT1 molecular beacon spectral interference counterscreen, fluorescence 485/520. AID 602387;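 active = activation of at least 30% at 10 µM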;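 also: DNMT1 catalytic domain with a HinP1I cleavage step and a FAM/dabcyl DNA beacon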
# Active calls of the source: *; . = no result given.
SMILES,Scp-1 inhibitor,Rpn11 block,LMPTP inh,SUMO1-SIM PPI,DNMT1 inh,STEP inh,DNMT1 confirm,Beacon interf,others
Cc1ccc(-n2nc3c(=O)n(CC(=O)NCc4ccccn4)nc(C)c3c2C)cc1,-7,6,-1,2,0,-2,.,.,
C/C(=N\NC(=O)Cc1cccn1C)c1ccco1,2,-4,-1,-2,-4,1,.,.,
CS(=O)(=O)c1ccc(C(=O)Nc2ccc(N3CCCC3)cc2)c(Cl)c1,-7,6,0,-4,-4,-4,.,.,
CN(C)C(=O)Oc1ccc[n+](C)c1,-9,1,0,-5,60*,0,0,3,
Cc1nn(-c2ccccc2)c2nc(-c3ccco3)cc(C(=O)O)c12,13,2,0,29,61*,-3,2,-1,
COc1ccc(C2Nc3ccccc3C(=O)N2C2CCCCC2)cc1 (stereo unspecified),-7,-1,1,0,-1,2,.,.,
O=C1NN(c2ccccc2)C(=O)/C1=C/c1ccc(Sc2cccc3ccccc23)o1,1,14,3,20,66*,1,69*,-2,Beacon interf DR=>99
CC1CCN(S(=O)(=O)c2ccc(-c3nnc(SCc4cccnc4)o3)cc2)CC1,0,-8,1,-1,55*,-2,2,1,
Cc1ccc(Cl)cc1NC(=S)N(CCCN1CCOCC1)Cc1ccco1,-1,4,-1,-1,1,8,.,.,
CCn1c(SCC(=O)Nc2cc(F)ccc2C)nnc1-c1ccccc1O,-11,-12,0,-1,56*,24,1,1,
COc1ccc(S(=O)(=O)/N=C2/NC(=O)/C(=C/c3ccco3)S2)cc1,20,6,1,25,64*,4,0,-1,
COCCn1c(N)c(C#N)c2nc3ccccc3nc21,-2,7,0,-2,-7,-3,.,.,
CC(C)CCNC(=O)CN(CC1CCCO1)C(=O)CCC(=O)Nc1nccs1 (stereo unspecified),5,-3,0,-3,4,-7,.,.,
CCC1CCCCN1CCCNC(=O)Cn1c(=O)c2cccn2c2cccnc21 (stereo unspecified),3,-9,1,-7,-2,0,.,.,
COc1cc2c(cc1[N+](=O)[O-])-c1ccc([N+](=O)[O-])cc1C2,.,0,1,-75,-12,3,.,.,
Cc1ccc(NC(=O)/C(C#N)=C/c2ccc(C)s2)c(C)c1,9,.,-1,-6,5,-8,.,.,
Cc1ccc(-c2cc(C(=O)N/N=C/c3ccc([N+](=O)[O-])o3)c3ccccc3n2)o1,35,-9,6,-7,23,8,.,.,
Cc1ccc(-c2nc3c(c(=O)[nH]c(=O)n3Cc3ccccc3)n2Cc2ccccc2)o1,-3,20,2,-1,6,5,.,.,
CC1(C)OC2CC3C4CC=C5CC(O)CCC5(C)C4CCC3(C)C2(C(=O)CO)O1 (stereo unspecified),-4,24,4,-3,67*,0,2,4,
CCCS(=O)(=O)NC(=O)C1(C)CCN(C(=O)COc2ccc(Cl)cc2Cl)C1 (stereo unspecified),.,2,-2,2,-2,-2,.,.,
CC(=O)Oc1cccc(/C=c2\sc3nc(-c4ccco4)nn3c2=O)c1,14,13,-1,26,61*,2,2,2,
COc1cc(NC(=O)c2ccc(-c3cccnc3)c3ccoc23)cc(OC)c1OC,.,-6,2,1,1,-1,.,.,
O=C(Nc1cccc(S(=O)(=O)NC2=NCCC2)c1)c1cc(-c2ccco2)nc2ccccc12,90*,.,61*,23,99*,6,56*,-2,Beacon interf DR=>99
Cc1ccc(-n2c(C)cc(/C=N/NC(=O)CC3(C)OCCO3)c2C)c(C)c1,-4,9,1,1,-9,-1,.,.,
Cc1ccccc1C(=O)Nc1ccc2c(C#N)c3nc4ccccc4nc3n2c1,94*,-33,11,26,66*,-1,4,-3,
SMILES,Scp-1 inhibitor,Rpn11 block,LMPTP inh,SUMO1-SIM PPI,DNMT1 inh,STEP inh,DNMT1 confirm,Beacon interf,others
COC1=C(N)C(=O)c2nc(C)ccc2C1=O,34,-17,3,0,78*,2,53*,-7,Beacon interf DR=>99
COc1cc(/C=C/C=C2/CC/C(=C/C=C/c3ccc(O)c(OC)c3)C2=O)ccc1O,39,.,13,11,90*,-8,27,0,Beacon interf DR=>99
COc1cccc(CN(CC(=O)NCc2ccco2)C(=O)CNS(=O)(=O)c2ccccc2)c1,0,-2,-1,1,57*,0,7,8,
COc1ccc(Nc2ccc(OC)cc2)cc1,-10,-2,9,20,56*,10,3,1,
O=C(C[C@H]1C/C=C\C[C@H](NC(=O)OCC2c3ccccc3-c3ccccc32)C(=O)O[C@H](c2ccccc2)CNC1=O)N[C@H](CO)Cc1ccccc1,2,9,-1,-2,57*,-1,6,-4,
CC(C)CC(O)C1CCN(C(=O)CCc2nnc(-c3ccccc3)o2)CC1 (stereo unspecified),-1,-2,-1,2,0,3,.,.,
CCN(CC)P(=O)(Nc1ccccc1Br)c1ccc(N(C)C)cc1NC(=O)c1ccco1 (stereo unspecified),-1,3,4,2,-4,2,.,.,
CCc1ccc(C2C(C#N)=C(N)SC(N)=C2C#N)cc1,-3,.,0,-30,-10,-21,.,.,
Cc1cc(NC(=O)c2ccco2)c(=O)n(Cc2cccc(C(F)(F)F)c2)c1,-6,-4,1,-8,66*,0,3,5,
c1cc(CNCCCN2CCOCC2)ccn1,-6,8,-5,-4,-2,-1,.,.,
Cc1cc(OCCN2CCOCC2)ccc1C(C)C,-15,9,-1,3,1,-2,.,.,
O=C(COC(=O)/C=C/c1ccc(Br)o1)Nc1ccc2[nH]c(=O)[nH]c2c1,.,40,47,104*,82*,21,14,2,
Cc1cc(SCc2ccc([N+](=O)[O-])cc2)nc(=O)[nH]1,30,-1,8,-17,52*,2,2,-1,
O=C(COc1ccc(/C=N/NC(=O)c2ccccc2Br)cc1)Nc1ccccc1,-8,-4,0,-4,-4,-1,.,.,
